Calls of active or inactive are those of the source. The rule behind the calls is not given here.

Usually EC50 stands for the midpoint of the concentration-response curve. One may read the bioavailability as the share of a dose that reaches the circulation, judged against a reference dose that is usually intravenous. Low readings indicate little systemic uptake, high ones much systemic uptake.

System in one data set: not listed separately
Description: Agonist activity at ferret D4 receptor in HEK293 cells coexpressing G-alpha-qo5 by FLIPR. Type of data set: functional, cell-based, Mustela putorius furo. The settings on record: Mustela putorius. The method in brief:
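HEK cells cotransfected with ferret D4 receptor and chimeric G protein Gqo5, with receptor activation read as a calcium flux signal on FLIPR. EC50 is the concentration giving half-maximal activation.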
The compound `CN1CCc2cccc3c2[C@H]1Cc1ccc(O)c(O)c1-3` [APOMORPHINE] had an EC50 of 1.5 nM. The same measure, in the same setting: the same measure for `NCCc1ccc(O)c(O)c1` [DOPAMINE]: 2.7 nM.

System in another data set: not listed separately
The data set can be described thus: Agonist activity at ferret D4 receptor in HEK293 cells coexpressing G-alpha-qo5 by FLIPR relative to dopamine. Type of data set: functional, Mustela putorius furo.
Settings: not given
The compound `CN1CCc2cccc3c2[C@H]1Cc1ccc(O)c(O)c1-3` [APOMORPHINE] displayed an Efficacy of 84%.

The next data set deals with T1, D(4) dopamine receptor (Homo sapiens) (UniProt P21917).
T1 sequence (whole entry): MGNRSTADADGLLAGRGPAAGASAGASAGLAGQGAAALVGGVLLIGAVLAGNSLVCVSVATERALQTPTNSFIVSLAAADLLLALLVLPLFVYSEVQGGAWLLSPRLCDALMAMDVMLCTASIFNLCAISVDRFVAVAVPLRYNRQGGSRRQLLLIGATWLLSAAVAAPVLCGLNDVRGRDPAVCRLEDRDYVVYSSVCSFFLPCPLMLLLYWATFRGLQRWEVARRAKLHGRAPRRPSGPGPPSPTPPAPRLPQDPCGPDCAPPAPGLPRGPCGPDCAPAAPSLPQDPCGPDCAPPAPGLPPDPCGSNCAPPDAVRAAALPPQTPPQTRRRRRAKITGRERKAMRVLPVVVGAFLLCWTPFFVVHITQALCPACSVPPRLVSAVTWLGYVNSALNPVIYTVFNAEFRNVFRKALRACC
Description: Activity at human D4.4 receptor in HEK293 cells co-expressing Galphaqo5 by FLIPR. The settings on record: filed as partial agonist. In kind it is functional, cell-based.
For `O=C(NCN1CCC(c2cccc[n+]2[O-])CC1)c1ccccc1`, the Activity result is “Partial agonist”. The same measure, in the same setting: next, `[O-][n+]1ccccc1C1CCN(Cc2nc3ccccc3[nH]2)CC1`: “Partial agonist”; `Cc1cccc(NC(=O)CN2CCC(c3ccc(O)cc3)CC2)c1`: “Partial agonist”; `c1ccc(N2CCN(Cc3nc4ccccc4[nH]3)CC2)nc1`: “Partial agonist”.

`O=C(CN1CCC(c2cccc[n+]2[O-])CC1)NC1CCCCC1`: the Activity entry was “Partial agonist”. `Cc1cccc(NC(=O)CN2CCC(c3cccc(O)c3)CC2)c1`: the Activity entry was “Partial agonist”.

In a further data set the test system is Rattus norvegicus. The data set can be described thus: Proerectile activity in rat measured as incidence of penile erection at 0.1 umol/kg, sc. In kind it is functional.
Settings: not given
The method in brief: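 Conscious male rats were given a single subcutaneous injection and observed for penile erections over the following 60 min. The read-out was the incidence of erections, expressed as % of animals ± SEM (n = 12–32 animals per group), with significance tested against controls. The value is the maximal incidence at the maximally effective dose.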
Consider `CN1CCc2cccc3c2[C@H]1Cc1ccc(O)c(O)c1-3` [APOMORPHINE], for which the Activity is given as 91%.

Another data set has as its target T2, D(4) dopamine receptor (Homo sapiens, UniProt P21917).
T2 sequence (P21917 whole entry): T1 sequence (whole entry)
The data set can be described thus: Agonist activity at human D4.4 receptor in HEK293 cells coexpressing G-alpha-qo5 by FLIPR.
Settings: not given
Type of data set: functional, cell-based.
`c1ccc(C2CCN(Cc3nc4ccccc4[nH]3)CC2)nc1`: the EC50 came out at 12 nM. Same read-out and setting: next, `O=C(CN1CCC(c2cccc[n+]2[O-])CC1)Nc1cccc(-c2ccccc2)c1`: 360 nM; `Cc1cc(Cl)cc(C)c1NC(=O)CN1CCC(c2ccccn2)CC1`: 240 nM.

Consider `Cc1cc(Br)ccc1NC(=O)CN1CCC(c2cccc[n+]2[O-])CC1`, for which the concentration giving a half-maximal response (EC50) is 66 nM. `O=C(CN1CCC(c2ccccn2)CC1)Nc1c(Cl)cc(Cl)cc1Cl` showed an EC50 of 145 nM. Still for that read-out and setting: the same measure for `N#Cc1cccc(C(=O)NCN2CCC(c3cccc[n+]3[O-])CC2)c1`: 840 nM; for `Cc1cccc(NC(=O)CN2CCC(c3nccs3)CC2)c1`: 1 nM. Same read-out and setting: the same measure for `CC(C)Oc1cccc(NC(=O)CN2CCC(c3cccc[n+]3[O-])CC2)c1`: 555 nM. Take `Cc1cc(C(=O)NCN2CCC(c3cccc[n+]3[O-])CC2)ccc1Cl`: it took 2460 nM to reach a half-maximal effect (EC50). This EC50 lies about 4.4-fold higher than the previous one.

Consider `Cc1cccc(NC(=O)CN2CCC(c3ccccc3)CC2)c1`, for which the half-maximal effective concentration (EC50) is 170 nM.

`O=C(NCN1CCC(c2cccc[n+]2[O-])CC1)c1ccccc1` registered a half-maximal effective concentration (EC50) of 532 nM. On the same count and under the same terms, next, `[O-][n+]1ccccc1C1CCN(Cc2nc3ccccc3[nH]2)CC1`: 54 nM; `COc1cccc(C)c1NC(=O)CN1CCC(c2cccc[n+]2[O-])CC1`: 340 nM; `Cc1cccc(NC(=O)CN2CCC(c3ccccc3F)CC2)c1`: 1 nM. The compound `Cc1cccc(C)c1NC(=O)CN1CCC(c2cccc[n+]2[O-])CC1` came in with an EC50 of 346 nM. Same read-out and setting: next, `Cc1cccc(NC(=O)CN2CCC(c3ccccc3C#N)CC2)c1`: 8 nM. In turn, `O=C(CN1CCC(c2cccc[n+]2[O-])CC1)Nc1cc(Cl)cc(Cl)c1` displayed an EC50 of 160 nM.

In turn, `CCOc1cccc(C(=O)NCN2CCC(c3cccc[n+]3[O-])CC2)c1` gave a concentration for a half-maximal effect (EC50) of 324 nM. On the same count and under the same terms, the same measure for `Cc1cc(NC(=O)CN2CCC(c3cccc[n+]3[O-])CC2)ccc1F`: 18 nM; for `CCc1cccc(C)c1NC(=O)CN1CCC(c2ccccn2)CC1`: 111 nM. Same read-out and setting: next, `O=C(NCN1CCC(c2cccc[n+]2[O-])CC1)c1ccccn1`: 3150 nM; `Cc1cccc(NC(=O)CN2CCC(c3ccc(O)cc3)CC2)c1`: 70 nM. The same measure, in the same setting: the same measure for `COc1cccc(C)c1NC(=O)CN1CCC(c2ccccn2)CC1`: 40 nM; for `Cc1cccc(NC(=O)CN2CCC(c3ccc(O)cn3)CC2)c1`: 3.8 nM. For `O=C(NCN1CCC(c2cccc[n+]2[O-])CC1)c1ccc2ccccc2c1`, the EC50 came to 115 nM. Compared with the last compound, the EC50 is about 30-fold higher.

The compound `Cc1cccc(NC(=O)CN2CCC(c3ccccc3C)CC2)c1` yielded an EC50 of 340 nM. For the compound `O=C(NCN1CCC(c2cccc[n+]2[O-])CC1)c1ccc(OC(F)(F)F)c(Cl)c1`, the response was half-maximal at 170 nM (EC50). This EC50 lies about 2-fold lower than the previous one.

With `O=C(CN1CCC(c2cccc[n+]2[O-])CC1)Nc1ccc(F)cc1`, the EC50 was found to be 85 nM. For `O=C(NCN1CCC(c2cccc[n+]2[O-])CC1)c1ccc(F)c(Cl)c1`, the half-maximal effective concentration (EC50) stood at 63 nM. Same read-out and setting: the same measure for `Cc1cccc(Cl)c1NC(=O)CN1CCC(c2ccccn2)CC1`: 60 nM. Still for that read-out and setting: the same measure for `O=C(CN1CCC(c2cccc[n+]2[O-])CC1)Nc1cccc(Cl)c1`: 62 nM.

The compound `O=C(CN1CCC(c2cccc[n+]2[O-])CC1)Nc1cccc(C(F)(F)F)c1` showed an EC50 of 76 nM. The compound `CSc1cccc(NC(=O)CN2CCC(c3cccc[n+]3[O-])CC2)c1` had an EC50 of 100 nM. The EC50 values of the last two compounds are within 1.5-fold of each other. Still for that read-out and setting: next, `O=C(CN1CCC(c2cccc[n+]2[O-])CC1)Nc1cccc(F)c1`: 160 nM.

`C=Cc1cccc(C(=O)NCN2CCC(c3cccc[n+]3[O-])CC2)c1` displayed an EC50 of 68 nM.

Compound `CCc1cccc(NC(=O)CN2CCC(c3cccc[n+]3[O-])CC2)c1` yielded an EC50 of 95 nM. Still for that read-out and setting: next, `O=C(CN1CCC(c2cccc[n+]2[O-])CC1)Nc1cccc(OC(F)(F)F)c1`: 135 nM. Same read-out and setting: the same measure for `COc1ccccc1C1CCN(CC(=O)Nc2cccc(C)c2)CC1`: 420 nM; for `Cc1cccc(NC(=O)CN2CCC(c3cccc(F)c3)CC2)c1`: 512 nM; for `O=C(NCN1CCC(c2cccc[n+]2[O-])CC1)c1cnccc1Cl`: 1290 nM. `O=C(CN1CCC(c2cccc[n+]2[O-])CC1)Nc1ccc(F)cc1C(F)(F)F` returned an EC50 of 473 nM. The same measure, in the same setting: the same measure for `Cc1ccc(C(=O)NCN2CCC(c3cccc[n+]3[O-])CC2)cc1C`: 38 nM. On the same count and under the same terms, the same measure for `O=C(NCN1CCC(c2cccc[n+]2[O-])CC1)c1cc(Cl)cc(Cl)c1`: 45 nM; for `COc1cccc(C(=O)NCN2CCC(c3cccc[n+]3[O-])CC2)c1C`: 685 nM.

As for `O=C(CN1CCC(c2cccc[n+]2[O-])CC1)Nc1cccc(Cl)c1Cl`, the EC50 turned out to be 180 nM. On the same count and under the same terms, next, `Cc1ccc(C(=O)NCN2CCC(c3cccc[n+]3[O-])CC2)cc1C(F)(F)F`: 85 nM; `Cc1ccc(Cl)cc1NC(=O)CN1CCC(c2cccc[n+]2[O-])CC1`: 126 nM. Compound `Cc1ccc(Cl)c(NC(=O)CN2CCC(c3cccc[n+]3[O-])CC2)c1Cl` yielded a half-maximal effective concentration (EC50) of 346 nM. The compound `Cc1cccc(NC(=O)CN2CCC(c3ncccc3C#N)CC2)c1` returned an EC50 of 36 nM. This EC50 lies about 9.6-fold lower than the previous one. The same measure, in the same setting: the same measure for `COc1cc(C(=O)NCN2CCC(c3cccc[n+]3[O-])CC2)ccc1Cl`: 159 nM; for `O=C(CN1CCC(c2cccc[n+]2[O-])CC1)NC1CCCCC1`: 294 nM.

Turning to `O=C(CN1CCC(c2cccc[n+]2[O-])CC1)Nc1ccccc1F`, the EC50 worked out at 270 nM. Still for that read-out and setting: next, `Cc1cc(C)cc(C(=O)NCN2CCC(c3cccc[n+]3[O-])CC2)c1`: 90 nM; `Cc1cc(C)cc(NC(=O)CN2CCC(c3cccc[n+]3[O-])CC2)c1`: 52 nM; `Cc1cc(C(=O)NCN2CCC(c3cccc[n+]3[O-])CC2)ccc1F`: 50 nM. On the same count and under the same terms, the same measure for `Cc1cccc(NC(=O)CN2CCC(c3cccc(O)c3)CC2)c1`: 8 nM; for `O=C(CN1CCC(c2cccc[n+]2[O-])CC1)Nc1ccc(F)cc1F`: 103 nM; for `Cc1cccc(C(=O)NCN2CCC(c3nccs3)CC2)c1`: 9.8 nM.

A further data set concerns the target T1, D(4) dopamine receptor (Homo sapiens). The data set can be described thus: Agonist activity at human D4.4 receptor in HEK293 cells coexpressing G-alpha-qo5 by FLIPR upto 10 uM. Type of data set: functional, cell-based.
Settings: not given
Regarding `COc1ccc(C2CCN(CC(=O)Nc3cccc(C)c3)CC2)cc1`, the result was inactive. Still for that read-out and setting: the same measure for `Cc1cccc(NC(=O)CN2CCC(c3ccc(F)cc3)CC2)c1`: “inactive”.

System in another data set: not listed separately
Description: Bioavailability in Sprague-Dawley rat at 1 mg/kg, po. Type of data set: ADME, organism-based. The settings on record: in vivo. In a few lines:
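Single 1 mg/kg dose given iv, sc or orally to Sprague-Dawley rats, dogs and monkeys; plasma concentrations followed over time (mean ± SEM, n = 3). Cmax, AUC, half-life, clearance and bioavailability calculated from the curves.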
As to `Cc1cccc(NC(=O)CN2CCC(c3ccc(O)cn3)CC2)c1`, the bioavailability was found to be 0%.

Source of the values: ChEMBL document CHEMBL1137302 (J Med Chem, 2006).
